Laboratory results from ChEMBL document CHEMBL4038330, “Discovery of Potent Orally Active Protease-Activated Receptor 1 (PAR1) Antagonists Based on Andrographolide” (J Med Chem, 2017).

What was measured:
[1] = target: T1, Proteinase-activated receptor 1 (Homo sapiens, UniProt P25116); assay: Antagonist activity at human PAR1 expressed in HEK293 cells co-expressing Galpha15 assessed as inhibition of haTRAP-induced calcium mobilization preincubated for 15 mins followed by haTRAP addition by calcium-4 dye based FLIPR assay; type: functional, cell-based
T1 sequence (P25116 whole entry): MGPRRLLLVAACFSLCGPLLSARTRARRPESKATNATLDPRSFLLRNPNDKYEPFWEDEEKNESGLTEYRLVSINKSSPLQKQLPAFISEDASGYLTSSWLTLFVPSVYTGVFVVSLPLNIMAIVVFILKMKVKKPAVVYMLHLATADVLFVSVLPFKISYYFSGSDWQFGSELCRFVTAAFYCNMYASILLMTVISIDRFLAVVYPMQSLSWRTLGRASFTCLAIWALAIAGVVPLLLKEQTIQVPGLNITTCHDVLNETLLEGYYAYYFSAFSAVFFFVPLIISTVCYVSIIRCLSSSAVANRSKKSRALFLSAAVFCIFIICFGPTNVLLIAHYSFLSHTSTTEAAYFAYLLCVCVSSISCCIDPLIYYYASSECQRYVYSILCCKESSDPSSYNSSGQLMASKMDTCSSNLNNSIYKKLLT

Plasma [2] = assay: Drug metabolism in Wistar rat plasma assessed as (1S,2S,4aS,5S,6R,8aR)-1-((E)-2-(5-(3-Fluorophenyl)pyridin-2-yl)vinyl)-6-hydroxy-5,8a-dimethyloctahydro-1H-spiro[naphthalene-2,2'-oxirane]-5-carboxylic acid metabolite formation at 10 mg/kg, po administered as single dose measured at 3 hrs post dose by LC-HRMS analysis; type: ADME, organism-based; conditions: in vivo
In short: (§1)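 Rats dosed orally at 10 mg/kg or 5 mg/kg. Plasma taken at 3.0 h after dosing. Parent and metabolites detected by extracted ion chromatograms.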

Plasma [3] = assay: Drug metabolism in Wistar rat plasma assessed as [M1-CH2-2H] metabolite formation at 10 mg/kg, po administered as single dose measured at 3 hrs post dose by LC-HRMS analysis; type: ADME, organism-based; conditions: in vivo; in short: as §1
Plasma [4] = assay: Drug metabolism in Wistar rat plasma assessed as [M1-2H] metabolite formation at 10 mg/kg, po administered as single dose measured at 3 hrs post dose by LC-HRMS analysis; type: ADME, organism-based; conditions: in vivo; in short: as §1
Plasma [5] = assay: Drug metabolism in Wistar rat plasma assessed as [M1+O] metabolite formation at 10 mg/kg, po administered as single dose measured at 3 hrs post dose by LC-HRMS analysis; type: ADME, organism-based; conditions: in vivo; in short: as §1
Plasma [6] = assay: Drug metabolism in Wistar rat plasma assessed as [M1-2H+O] metabolite formation at 10 mg/kg, po administered as single dose measured at 3 hrs post dose by LC-HRMS analysis; type: ADME, organism-based; conditions: in vivo; in short: as §1
[7] = AUC (0 to infinity) in Wistar rat plasma at 10 mg/kg, po administered as single dose administered as single dose at 3 hrs post dose by LC-MS/MS analysis; type: ADME, organism-based; parameters: dose 10 mg/kg, route oral, time infinity
Plasma [8] = assay: Stability in Wistar rat assessed as parent compound level in plasma at 10 mg/kg, po administered as single dose measured at 3 hrs post dose by LC-HRMS analysis; type: ADME, organism-based; conditions: in vivo; in short: as §1
Rattus norvegicus = assay: AUC (0 to infinity) in Wistar rat assessed as (1S,2S,4aS,5S,6R,8aR)-1-((E)-2-(5-(3-Fluorophenyl)pyridin-2-yl)vinyl)-6-hydroxy-5,8a-dimethyloctahydro-1H-spiro[naphthalene-2,2'-oxirane]-5-carboxylic acid level in plasma at 10 mg/kg, po administered as single dose at 3 hrs post dose by LC-MS/MS analysis; type: ADME, organism-based; parameters: dose 10 mg/kg, route oral, time infinity; conditions: in vivo

IC50 [1]: 7 µM
Drug metabolism (Plasma [2]): Metabolite_Detected
Drug metabolism (Plasma [3]): Metabolite_Detected
Drug metabolism (Plasma [4]): Metabolite_Detected
Drug metabolism (Plasma [5]): Metabolite_Detected
Drug metabolism (Plasma [6]): Metabolite_Detected
AUC(0-inf) [7]: 269 ng·h/mL
Stability (Plasma [8]): Unstable
AUC (Rattus norvegicus): 8412.7 ng·h/mL
SMILES: COC(=O)[C@]1(C)[C@H](O)CC[C@@]2(C)[C@H](/C=C/c3ccc(-c4cccc(F)c4)cn3)[C@@]3(CC[C@@H]21)CO3
